Assay [1] can be described thus: Agonist activity at PPARgamma in human MKN45 cells assessed as induction of cell aggregation incubated for 5 days by Hoechst 33342 staining based IN cell analyzer method.
Assay [2] addresses T1, Peroxisome proliferator-activated receptor gamma (Homo sapiens, UniProt P37231).
T1 sequence (P37231 whole entry): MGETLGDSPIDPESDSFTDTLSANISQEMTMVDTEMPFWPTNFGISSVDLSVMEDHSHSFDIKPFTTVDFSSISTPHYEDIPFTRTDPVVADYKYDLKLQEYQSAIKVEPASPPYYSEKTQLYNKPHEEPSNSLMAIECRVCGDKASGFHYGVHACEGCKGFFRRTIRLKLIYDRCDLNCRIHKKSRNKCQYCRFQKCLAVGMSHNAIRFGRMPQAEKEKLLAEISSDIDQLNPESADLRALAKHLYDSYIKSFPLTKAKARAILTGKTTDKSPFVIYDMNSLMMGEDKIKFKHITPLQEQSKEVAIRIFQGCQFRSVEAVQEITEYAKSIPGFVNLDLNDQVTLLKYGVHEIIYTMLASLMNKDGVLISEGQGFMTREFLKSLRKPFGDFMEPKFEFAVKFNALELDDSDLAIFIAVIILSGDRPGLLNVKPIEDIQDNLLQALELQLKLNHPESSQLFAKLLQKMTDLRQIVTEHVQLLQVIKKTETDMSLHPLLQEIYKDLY
Nature of the assay: Agonist activity at PPARgamma in human MKN45 cells assessed as induction of cell aggregation incubated for 5 days by Hoechst 33342 staining based IN cell analyzer method. Put shortly:
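MKN45 cells in RPMI1640 with 10% FBS at 37 °C, 5% CO2, seeded 2500 cells/well and exposed to compound 1-1000 nM (n = 3 per concentration) for 5 days. Nuclei stained with Hoechst 33342, imaged on IN Cell Analyzer, nuclear area computed. Maximum activity expressed as % of reference compound maximum; EC50 = concentration giving 50% of own maximum.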

These results are taken from BindingDB's records for doi:10.1016/j.bmc.2019.115122 (Hokkaido University, 2019).

pEC50: −log10 of the molar value.

One may read the pEC50 as the negative decadic logarithm of the EC50, by convention in mol/L. Consider `CCCc1nc2c(C)cccc2n1Cc1ccc2c(c1)COc1ccccc1/C2=C(\C)c1noc(=O)[nH]1`, for which the pEC50 in assay [1] was 8.48.
On the same count and under the same terms, the figure for `C/C(=C1/c2ccc(Cc3c(C4CC4)nc4ccc(Cl)cn34)cc2COc2cc(F)ccc21)c1noc(=O)[nH]1` is 8.70; for `C/C(=C1/c2ccc(Cn3c(C4CC4)nc4c(Cl)nccc43)cc2COc2cc(F)ccc21)c1noc(=O)[nH]1` it is 7.66; for `C/C(=C1/c2ccc(Cc3c(C4CC4)nc4c5c(ccn34)OCC5)cc2COc2cc(F)ccc21)c1noc(=O)[nH]1` it is 7.72.
On the same count and under the same terms, in the case of `CCCc1nc2ccccc2n1Cc1ccc2c(c1)COc1ccc(F)cc1/C2=C(\C)c1noc(=O)[nH]1` it was 8.15; in that of `CCCc1nc2ccccc2n1Cc1ccc2c(c1)COc1c(F)cccc1/C2=C(\C)c1noc(=O)[nH]1`, 8.42.
For `C/C(=C1/c2ccc(Cn3c(C4CC4)nc4cscc43)cc2COc2cc(F)ccc21)c1noc(=O)[nH]1`, the pEC50 in assay [1] was 8.52.
Same read-out and setting: in the case of `C/C(=C1/c2ccc(Cc3c(C4CC4)nc4cc(Cl)ccn34)cc2COc2cc(F)ccc21)c1noc(=O)[nH]1` it was 8.85; in that of `C/C(=C1/c2ccc(Cc3c(C4CC4)nc4cc(F)ccn34)cc2COc2cc(F)ccc21)c1noc(=O)[nH]1`, 8.77.
Take `COCc1nc2cc(Cl)ccn2c1Cc1ccc2c(c1)COc1cc(F)ccc1/C2=C(\C)c1noc(=O)[nH]1`: in assay [2], the pEC50 was 9.00.
With `C/C(=C1/c2ccc(Cn3c(C4CC4)nc4c(Cl)ccnc43)cc2COc2cc(F)ccc21)c1noc(=O)[nH]1`, in assay [1], the pEC50 was 7.49.
On the same count and under the same terms, the figure for `C/C(=C1/c2ccc(Cc3c(C4CC4)nc4ccccn34)cc2COc2cc(F)ccc21)c1noc(=O)[nH]1` is 8.28; for `C/C(=C1/c2ccc(Cc3c(C4CC4)nc4c(Cl)cccn34)cc2COc2cc(F)ccc21)c1noc(=O)[nH]1` it is 8.60; for `CCCc1nc2ccccc2n1Cc1ccc2c(c1)COc1cc(F)ccc1/C2=C(\C)c1noc(=O)[nH]1` it is 9.00.
